ChEMBL document CHEMBL4304768, “Modifications at Arg and Ile Give Neurotensin(8-13) Derivatives with High Stability and Retained NTS1 Receptor Affinity” (ACS Med Chem Lett, 2019)

Experiments:
[1] = Stability in human plasma assessed as percentage intact peptide at 100 uM incubated for 10 mins by LC-HRMS analysis; assay type: ADME, cell-free; conditions: read-out: Stability
Procedure, shortened: (§1)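 Peptides at 100 μM initial concentration in human plasma/PBS (1:2 v/v), incubated at 37 °C for up to 48 h (sampled at 10 min, 30 min, 1, 2, 6, 24, 48 h); intact peptide and fragments analysed by LC-HRMS. Values are means ± SEM from three independent experiments.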

[2] = Stability in human plasma assessed as percentage intact peptide at 100 uM incubated for 2 hrs by LC-HRMS analysis; assay type: ADME, cell-free; conditions: read-out: Stability; procedure, shortened: as §1
[3] = Stability in human plasma assessed as percentage intact peptide at 100 uM incubated for 30 mins by LC-HRMS analysis; assay type: ADME, cell-free; conditions: read-out: Stability; procedure, shortened: as §1
[4] = Stability in human plasma assessed as percentage intact peptide at 100 uM incubated for 1 hr by LC-HRMS analysis; assay type: ADME, cell-free; conditions: read-out: Stability; procedure, shortened: as §1
[5] = Stability in human plasma assessed as half life at 100 uM by LC-HRMS analysis; assay type: ADME, cell-free; procedure, shortened: as §1
[6] = Stability in human plasma assessed as percentage intact peptide at 100 uM incubated for 24 hrs by LC-HRMS analysis; assay type: ADME, cell-free; conditions: read-out: Stability; procedure, shortened: as §1
[7] = Stability in human plasma assessed as percentage intact peptide at 100 uM incubated for 6 hrs by LC-HRMS analysis; assay type: ADME, cell-free; conditions: read-out: Stability; procedure, shortened: as §1
[8] = target: Neurotensin receptor type 1 (Homo sapiens, UniProt P30989); assay: Displacement of [3H]UR-MK300 from human NSTR1 in HT-29 cells incubated for 2 hrs by liquid scintillation counter; assay type: cell-based
Chain of Neurotensin receptor type 1 (P30989 whole entry): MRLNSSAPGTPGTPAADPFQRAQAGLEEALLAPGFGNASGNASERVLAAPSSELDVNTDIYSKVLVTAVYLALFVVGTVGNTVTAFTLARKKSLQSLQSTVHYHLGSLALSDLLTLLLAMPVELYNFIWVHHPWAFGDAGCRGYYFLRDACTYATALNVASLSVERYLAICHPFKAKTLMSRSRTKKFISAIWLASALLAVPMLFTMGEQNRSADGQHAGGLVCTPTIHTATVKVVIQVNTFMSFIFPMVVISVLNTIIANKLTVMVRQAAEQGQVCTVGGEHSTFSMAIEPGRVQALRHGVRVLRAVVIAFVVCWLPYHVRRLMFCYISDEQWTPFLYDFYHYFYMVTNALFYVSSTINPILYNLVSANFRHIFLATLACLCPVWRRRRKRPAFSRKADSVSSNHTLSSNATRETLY

[9] = Stability in human plasma assessed as percentage intact peptide at 100 uM incubated for 48 hrs by LC-HRMS analysis; assay type: ADME, cell-free; conditions: read-out: Stability; procedure, shortened: as §1

SMILES	remaining at 10 min, 100 µM [1] [%]	remaining at 2 h, 100 µM [2] [%]	remaining at 0.5 h, 100 µM [3] [%]	remaining at 1 h, 100 µM [4] [%]	half-life at 100 µM [5] [h]	remaining at 24 h, 100 µM [6] [%]	remaining at 6 h, 100 µM [7] [%]	Ki [8] [nM]	remaining at 48 h, 100 µM [9] [%]
CC[C@H](C)[C@H](NC(=O)[C@H](Cc1ccc(O)cc1)N(C)C(=O)[C@@H]1CCCN1C(=O)[C@H](CCCNC(=N)N)NC(=O)[C@@H](N)CCCNC(=N)N)C(=O)N[C@@H](CC(C)C)C(=O)O	22.9	< 1	< 1	< 1					
CCC(=O)N[C@@H](CCCNC(=N)N)C(=O)N[C@@H](CCCNC(=N)N)C(=O)N1CCC[C@H]1C(=O)N[C@@H](Cc1ccc(O)cc1)C(=O)N[C@H](C(=O)N[C@@H](CC(C)C)C(=O)O)[C@@H](C)CC.O=C(O)C(F)(F)F.O=C(O)C(F)(F)F	> 99		84	71.8	1 to 2				
CC(C)C[C@H](NC(=O)[C@@H](NC(=O)[C@H](Cc1ccc(O)cc1)NC(=O)[C@@H]1CCCN1C(=O)[C@H](CCCNC(=N)N)N(C)C(=O)[C@@H](N)CCCNC(=N)N)C(C)(C)C)C(=O)O.O=C(O)C(F)(F)F.O=C(O)C(F)(F)F.O=C(O)C(F)(F)F				> 99	> 48	> 99	> 99	1.6	> 99
CCC(=O)N[C@@H](CCCNC(=N)N)C(=O)N[C@@H](CCCNC(=N)N)C(=O)N1CCC[C@H]1C(=O)N[C@@H](Cc1ccc(O)cc1)C(=O)N[C@H](C(=O)N[C@@H](CC(C)C)C(=O)O)C(C)(C)C				> 99		> 99	> 99	18	92.5
CC(C)C[C@H](NC(=O)[C@@H](NC(=O)[C@H](Cc1ccc(O)cc1)NC(=O)[C@@H]1CCCN1C(=O)[C@H](CCCNC(=N)N)NC(=O)[C@@H](N)CCCNC(=N)N)C(C)(C)C)C(=O)O.O=C(O)C(F)(F)F.O=C(O)C(F)(F)F.O=C(O)C(F)(F)F	10.8			< 1	< 0.0833	< 1			< 1
CC[C@H](C)[C@H](NC(=O)[C@H](Cc1ccc(O)cc1)NC(=O)[C@@H]1CCCN1C(=O)[C@H](CCCNC(=N)N)N(C)C(=O)[C@@H](N)CCCNC(=N)N)C(=O)N[C@@H](CC(C)C)C(=O)O	> 99	66.4	93.6	83.7					
CC[C@H](C)[C@H](NC(=O)[C@H](Cc1ccc(O)cc1)NC(=O)[C@@H]1CCCN1C(=O)[C@H](CCCNC(=N)N)NC(=O)[C@H](CCCNC(=N)N)NC)C(=O)N[C@@H](CC(C)C)C(=O)O.O=C(O)C(F)(F)F.O=C(O)C(F)(F)F.O=C(O)C(F)(F)F	92.1	70.8	88.2	79.7	< 5			0.223	
CC[C@H](C)[C@H](NC(=O)[C@H](Cc1ccc(O)cc1)NC(=O)[C@@H]1CCCN1C(=O)[C@H](CCCNC(=N)N)NC(=O)[C@@H](N)CCCNC(=N)N)C(=O)N[C@@H](CC(C)C)C(=O)O	23.1			< 1	< 0.0833	< 1			< 1
CC[C@H](C)[C@H](NC(=O)[C@H](Cc1ccc(O)cc1)NC(=O)[C@@H]1CCCN1C(=O)[C@H](CCCNC(=N)N)NC(=O)[C@@H](N)CCCNC(=N)N)C(=O)N(C)[C@@H](CC(C)C)C(=O)O	39.9	< 1	< 1	< 1					
CN[C@@H](CCCNC(=N)N)C(=O)N[C@@H](CCCNC(=N)N)C(=O)N1CCC[C@H]1C(=O)N[C@@H](Cc1ccc(O)cc1)C(=O)N[C@H](C(=O)N[C@@H](CC(C)C)C(=O)O)C(C)(C)C.O=C(O)C(F)(F)F.O=C(O)C(F)(F)F.O=C(O)C(F)(F)F				> 99	> 48	98.3	> 99	0.88	86.8
CC[C@H](C)[C@@H](C(=O)N[C@@H](CC(C)C)C(=O)O)N(C)C(=O)[C@H](Cc1ccc(O)cc1)NC(=O)[C@@H]1CCCN1C(=O)[C@H](CCCNC(=N)N)NC(=O)[C@@H](N)CCCNC(=N)N	2.6	< 1	< 1	< 1					
